Measured values of several laboratories.
Target: Serine/threonine-protein kinase 38 (STK38, Homo sapiens, UniProt Q15208)

| Structure (SMILES) | effect on | method | tested at | remaining binding |
| --- | --- | --- | --- | --- |
| CCS(=O)(=O)c1cc2cc(C[C@@](O)(CC(C)(C)c3ccc(F)cc3C(N)=O)C(F)(F)F)[nH]c2cn1 | cell-free assay | competition with immobilised ligand | 1 µM | 76% |
| COc1cnc(Nc2cccc(S(N)(=O)=O)c2)nc1N1CCN(c2ccccc2)C(=O)C1 | binding | competition with immobilised ligand | 1 µM | 84% |
| O=C(NCC1CCOCC1)c1n[nH]cc1NC(=O)c1c(F)cccc1F | binding | competition with immobilised ligand | 1 µM | 84% |
| C[C@@H](c1ccc(-n2cnc3c(N)ncnc32)cc1)N1CCc2nn(C)c(Cc3ccccc3)c2C1=O | binding | competition with immobilised ligand | 0.1 µM | 71% |
| C=CC(=O)N1CCC(C(=O)NCC(=O)N2CCN(c3nc(-c4cnc(N)nc4C(F)F)nc(N4CCOCC4)n3)CC2)CC1 | binding | competition with immobilised ligand | 1 µM | 88% |
| CN(CCCC(F)(F)F)c1nccc(-c2cnn3ncccc23)n1 | binding |  | 1 µM | 100% |
| O=C(NCCCN1CCOCC1)c1ccc(Nc2nccc(-c3cc4ccccc4s3)n2)cc1 | binding | competition with immobilised ligand | 1 µM | 66% |
| CCOC(=O)c1cc2cc(-c3cc(C(=O)NCc4ccc(C(=O)O)cc4)nn3C)ccc2[nH]1 | cell-free assay | competition with immobilised ligand | 0.1 µM | 95% |
| N[C@H]1CCN(c2nccc(-c3cnn4ncccc34)n2)C1 | binding |  | 1 µM | 100% |
| O=C(c1ccc(Nc2nccc(-c3cc4ccccc4s3)n2)cc1)N1CCC(N2CCCC2)CC1 | binding | competition with immobilised ligand | 1 µM | 76% |
| CN(C)c1nccc(-c2cnc3ncccn23)n1 | binding |  | 1 µM | 79% |
| O=C(NCCCN1CCOCC1)c1ccc(Nc2ncc(Cl)c(-c3ccc(Cl)s3)n2)cc1 | binding | competition with immobilised ligand | 1 µM | 76% |
| O=C(NCc1ncc(C(F)(F)F)cc1Cl)c1ccc2c(c1)C1(CCS(=O)(=O)CC1)[C@H](C1CC1)N2S(=O)(=O)c1ccc(F)cc1 | cell-free assay | competition with immobilised ligand | 1 µM | 92% |
| CNC(=O)[C@@H]1CC[C@@H](n2c(-c3ccc4cnccc4c3)nc3ccc(C(=O)NCc4cccc(C(N)=O)c4)cc32)C1 | binding | competition with immobilised ligand | 1 µM | 62% |
| Cc1c(NC(=O)c2cc(C(N)=O)nc3cc(F)ccc23)c(C(F)(F)F)nn1Cc1ccc(C(C)(C)C)cc1 | cell-free assay | competition with immobilised ligand | 1 µM | 93% |
| Cc1cnn2ncc(-c3ccnc(N(C)C)n3)c2c1 | binding |  | 1 µM | 100% |
| COc1ncc2cc3ccccc3nc2c1C#N | cell-free assay | competition with immobilised ligand | 5 µM | 94% |
| C[C@@H]1CCN(c2nccc(-c3cnn4ncccc34)n2)C1 | binding |  | 1 µM | 72% |
| Cc1cc(-n2nc(Cc3cc(F)cc(C(F)(F)F)c3)nc2C)ccc1C(N)=O | cell-free assay | competition with immobilised ligand | 1 µM | 83% |
| c1cnn2ncc(-c3ccnc(N4CCC45COC5)n3)c2c1 | binding |  | 1 µM | 87% |
| Cc1nc(N2CC[C@@H](O)C2)ncc1-c1cc(C(F)(F)F)cc2[nH]ncc12 | binding | competition with immobilised ligand | 1 µM | 95% |
